The values below come from ChEMBL document CHEMBL1158403, “Discovery of CP-533536: an EP2 receptor selective prostaglandin E2 (PGE2) agonist that induces local bone formation” (Bioorg Med Chem Lett, 2009).

Data set [1] concerns the target T1, Prostaglandin E2 receptor EP2 subtype (Rattus norvegicus, UniProt Q62928). The data set can be described thus: Agonist activity against rat EP2 receptor expressed in HEK293 cells assessed as stimulation of cAMP release. Format: functional, cell-based.
Data set [2] deals with T1, Prostaglandin E2 receptor EP2 subtype. The experiment in a line: Inhibition of rat EP2 receptor expressed in HEK293 cells. Format: cell-based. The method in brief: (§1)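 Rat EP₂ or rat EP₄ receptor stably transfected into HEK-293 cells. Membranes were prepared from these cells for the receptor binding assay.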
Data set [3] deals with T2, Prostaglandin E2 receptor EP4 subtype (Rattus norvegicus, UniProt P43114). The data set can be described thus: Inhibition of rat EP4 receptor expressed in HEK293 cells. It is filed as cell-based. The method in brief: as §1
The subject of data set [4] is Rattus norvegicus. The data set can be described thus: Induction of bone formation in rat assessed as total bone area at 1 mg/kg by peripheral quantitative computerized tomography.
The nature of data set [5]: Clearance in Sprague-Dawley rat at 1 mg/kg, iv. It is filed as ADME, organism-based. Set-up: dose 1 mg/kg, route intravenous. The conditions noted are these: in vivo. The method in brief: (§2)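 Male Sprague–Dawley rats were given a single i.v. dose of 1 mg/kg. Half-life, clearance and steady-state volume of distribution were derived from the plasma pharmacokinetic profile.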

Data set [6] concerns Rattus norvegicus. The data set can be described thus: Induction of bone formation in rat assessed as bone mineral density at 3 mg/kg by peripheral quantitative computerized tomography.
Data set [7] deals with Rattus norvegicus. The experiment in a line: Induction of bone formation in rat assessed as bone mineral content at 0.3 mg/kg by peripheral quantitative computerized tomography.
The nature of data set [8]: Half life in Sprague-Dawley rat at 1 mg/kg, iv. It is filed as ADME, organism-based. Details: dose 1 mg/kg, route intravenous. The following applies: in vivo. In a few lines: as §2
In data set [9] the test system is Rattus norvegicus. The experiment in a line: Induction of bone formation in rat assessed as bone mineral content at 1 mg/kg by peripheral quantitative computerized tomography.
Data set [10] has as its system Rattus norvegicus. The experiment in a line: Induction of bone formation in rat assessed as bone mineral content at 3 mg/kg by peripheral quantitative computerized tomography.
Data set [11] relates to Rattus norvegicus. The experiment in a line: Induction of bone formation in rat assessed as bone mineral density at 0.3 mg/kg by peripheral quantitative computerized tomography.
Data set [12] deals with Rattus norvegicus. The data set can be described thus: Induction of bone formation in rat assessed as bone mineral density at 1 mg/kg by peripheral quantitative computerized tomography.
The test system of data set [13] is Rattus norvegicus. The experiment in a line: Induction of bone formation in rat assessed as total bone area at 0.3 mg/kg by peripheral quantitative computerized tomography.
Data set [14] concerns Rattus norvegicus. The experiment in a line: Induction of bone formation in rat assessed as total bone area at 3 mg/kg by peripheral quantitative computerized tomography.
The nature of data set [15]: Volume of distribution at steady state in Sprague-Dawley rat at 1 mg/kg, iv. Set-up: dose 1 mg/kg, route intravenous. Format: ADME, organism-based. The conditions noted are these: in vivo, read-out: Vdss. In a few lines:
as §2

Data set [16] has as its target T2, Prostaglandin E2 receptor EP4 subtype. The data set can be described thus: Agonist activity against rat EP4 receptor expressed in HEK293 cells assessed as stimulation of cAMP release. Format: functional, cell-based.

Broadly, the EC50 is the concentration needed to bring the measured effect to its halfway point. As a reminder, the IC50 is the midpoint of a concentration-inhibition curve. Read a high IC50 as lower potency. The term clearance denotes a measure of how efficiently the substance is removed, as volume per time. Lower therefore signals inefficient removal. Broadly, the half-life is the time in which the quantity being followed falls by half. Higher therefore signals slow loss.

T2 sequence (P43114 whole entry): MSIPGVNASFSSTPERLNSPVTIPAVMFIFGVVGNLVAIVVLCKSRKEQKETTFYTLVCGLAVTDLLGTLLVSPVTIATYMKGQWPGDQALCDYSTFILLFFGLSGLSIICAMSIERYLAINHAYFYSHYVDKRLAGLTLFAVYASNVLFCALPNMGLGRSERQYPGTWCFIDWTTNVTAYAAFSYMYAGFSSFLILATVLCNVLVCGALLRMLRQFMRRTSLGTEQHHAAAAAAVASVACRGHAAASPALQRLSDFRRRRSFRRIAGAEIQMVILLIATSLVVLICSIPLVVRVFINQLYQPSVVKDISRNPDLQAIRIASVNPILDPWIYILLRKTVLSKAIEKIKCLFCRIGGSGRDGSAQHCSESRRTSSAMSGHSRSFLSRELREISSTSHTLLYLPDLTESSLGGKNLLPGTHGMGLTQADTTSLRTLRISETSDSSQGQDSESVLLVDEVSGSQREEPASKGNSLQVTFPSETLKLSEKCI
T1 sequence (Q62928 whole entry): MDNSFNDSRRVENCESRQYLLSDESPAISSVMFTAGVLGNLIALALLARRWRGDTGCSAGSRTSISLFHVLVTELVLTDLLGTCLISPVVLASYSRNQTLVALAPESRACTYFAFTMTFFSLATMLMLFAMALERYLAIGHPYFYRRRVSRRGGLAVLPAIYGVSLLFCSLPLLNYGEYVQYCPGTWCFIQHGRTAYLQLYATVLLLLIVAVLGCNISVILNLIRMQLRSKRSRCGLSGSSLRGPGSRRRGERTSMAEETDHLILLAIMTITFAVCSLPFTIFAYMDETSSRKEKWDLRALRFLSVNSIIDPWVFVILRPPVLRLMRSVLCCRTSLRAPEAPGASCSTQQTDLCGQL

For the compound `CCCCCC(O)c1ccc(CN(CCCCCCC(=O)O)S(C)(=O)=O)cc1` (centres undefined), the EC50 in data set [1] is 44 nM. The IC50 is 93 nM in data set [2] and above 3200 nM in data set [3].

As to `CCCCc1ccc(CN(Cc2cccc(CCC(=O)O)c2)S(C)(=O)=O)cc1`, the EC50 in [1] was found to be 34.4 nM. Moreover, the 50% inhibitory concentration (IC50) is 270 nM in data set [2] and above 3200 nM in [3].

For `CC(C)(C)c1ccc(CN(CCCCCCC(=O)O)S(C)(=O)=O)cc1`, the IC50 in [2] stood at 590 nM; in data set [3], 2470 nM.

As for `CCCCc1ccc(CN(CCCOc2cccc(C(=O)O)c2)S(C)(=O)=O)cc1`, the 50% inhibitory concentration (IC50) is 3130 nM in [2] and above 3200 nM in data set [3].

Regarding `CCCCCC(=O)c1ccc(CN(CCCCCCC(=O)O)S(C)(=O)=O)cc1`, the EC50 in data set [1] amounted to 887 nM. Also, the IC50 is 636 nM in data set [2] and above 3200 nM in data set [3].

With `CC(C)(C)c1ccc(CN(Cc2cccc(OCC(=O)O)c2)S(=O)(=O)c2cccnc2)cc1`, the EC50 in [1] was determined as 0.3 nM. Also, the Activity was found to be 4.4% in the data set with Rattus norvegicus [4]; 27.5% in the data set with Rattus norvegicus [6]; 2.5% in the data set with Rattus norvegicus [7]; 26.3% in the data set on Rattus norvegicus [9]; 53.5% with Rattus norvegicus [10]; 7.5% with Rattus norvegicus [11]. Also, the Activity in the data set with Rattus norvegicus [12] is on record as 20.7%; with Rattus norvegicus [13], -4.7%; in the data set on Rattus norvegicus [14], 20.6%. The compound also registered a clearance in data set [5] of 56 mL/min/kg. Also, the IC50 in [2] is 50 nM; in data set [3], above 3200 nM. The half-life in data set [8] is 19.8 min. Besides, in [15], the Vd worked out at 0.49 L/kg.

Turning to `CCCCc1ccc(CN(CCc2ccc(CC(=O)O)cc2)S(C)(=O)=O)cc1`, the EC50 in data set [1] is 413 nM. Also, the IC50 in data set [2] was 833 nM; in data set [3], above 3200 nM.

In the case of `CCCCc1ccc(CN(c2ccccc2CCCC(=O)O)S(C)(=O)=O)cc1`, the EC50 in data set [1] stood at 103 nM. Moreover, the IC50 is 494 nM in data set [2] and above 3200 nM in data set [3].

Consider `CCCCc1ccc(CN(Cc2ccccc2OCC(=O)O)S(C)(=O)=O)cc1`, for which the IC50 in [2] and in [3] was above 3200 nM throughout.

For the compound `CC(C)(C)c1ccc(CN(Cc2cccc(CCC(=O)O)c2)S(=O)(=O)c2nccs2)cc1`, the EC50 in data set [1] is 1.1 nM. The IC50 in [2] is 63 nM; in data set [3], above 3200 nM.

As for `CC(C)CC(O)CCCN(CCCCCCC(=O)O)S(C)(=O)=O` (centres undefined), the IC50 is 2500 nM in data set [2] and above 3200 nM in [3].

As for `CC(C)(C)c1ccc(CN(Cc2cccc(CCC(=O)O)c2)S(=O)(=O)c2ccc(Cl)cc2)cc1`, the IC50 in data set [2] and in [3] was above 3200 nM in each case.

As for `CCCCc1ccc(CN(CCCCCCC(=O)O)S(C)(=O)=O)cc1`, in data set [1], the EC50 is 94 nM. Further, the half-maximal inhibitory concentration (IC50) in [2] is 160 nM; in [3], above 3200 nM.

For `CC(C)(C)c1ccc(CN(Cc2cccc(CCC(=O)O)c2)S(C)(=O)=O)cc1`, the EC50 in data set [1] worked out at 48 nM. The IC50 is 379 nM in data set [2] and above 3200 nM in data set [3].

Compound `CCCCC[C@H](O)/C=C/[C@H]1[C@H](O)CC(=O)[C@@H]1C/C=C\CCCC(=O)O` [DINOPROSTONE] gave a 50% inhibitory concentration (IC50) in [3] of 2.1 nM. Also, the EC50 in data set [16] was 0.7 nM.

In the case of `CCCCc1ccc(CN(CCCCOCC(=O)O)S(C)(=O)=O)cc1`, the concentration for a half-maximal effect (EC50) in [1] came to 407 nM. The values for the IC50 in data set [2] and in [3] were 701 nM and above 3200 nM, respectively.

Regarding `CCCCCC(O)CCCN(CCCCC(=O)O)S(C)(=O)=O` (centres undefined), the IC50 in data set [2] is above 3200 nM.

In the case of `CCCCCC(O)CCCN(CCCCCCC(=O)O)S(C)(=O)=O` (centres undefined), in [1], the EC50 is 134 nM. Besides, the IC50 in data set [2] is 225 nM; in data set [3], 2530 nM.

Turning to `CCCCc1ccc(CN(c2ccc(CCCC(=O)O)cc2)S(C)(=O)=O)cc1`, the EC50 in [1] came to 587 nM. Further, the IC50 was 654 nM in data set [2] and above 3200 nM in [3].

For the compound `CCCCCC(O)CCCN(CCCCCC(=O)O)S(C)(=O)=O` (centres undefined), in [2], half-maximal inhibition (IC50) was put at 910 nM.

For `CCCCc1ccc(CN(c2cccc(CCC(=O)O)c2)S(C)(=O)=O)cc1`, the IC50 in [2] and in [3] was above 3200 nM in each case.

Regarding `CC(C)(C)c1ccc(CN(Cc2cccc(CCC(=O)O)c2)S(=O)(=O)c2ccccc2)cc1`, the EC50 in data set [1] worked out at 0.2 nM. Also, the IC50 in data set [2] is 278 nM; in data set [3], above 3200 nM.

With `CC(C)(C)c1ccc(CN(Cc2cccc(OCC(=O)O)c2)S(C)(=O)=O)cc1`, the concentration giving a half-maximal response (EC50) in data set [1] turned out to be 203 nM. For the same compound, the IC50 in data set [2] was 792 nM; in data set [3] it was above 3200 nM.

For the compound `CS(=O)(=O)N(CCCCCCC(=O)O)Cc1ccc(-c2ccccc2)cc1`, the EC50 in data set [1] was determined as 457 nM. In addition, the results for the IC50 in data set [2] and in data set [3] were 289 nM and above 3200 nM, respectively.

For `CCCCC(O)c1ccc(CN(CCCCCCC(=O)O)S(C)(=O)=O)cc1` (centres undefined), the EC50 in [1] was determined as 423 nM. In addition, the IC50 in data set [2] was 502 nM; in data set [3] it was above 3200 nM.

`CC(C)(C)c1ccc(CN(Cc2cccc(CCC(=O)O)c2)S(=O)(=O)c2ccccn2)cc1`: the EC50 in data set [1] was found to be 2.3 nM. Besides, the IC50 in data set [2] was 52 nM; in data set [3], above 3200 nM.
